Test results as given in PubChem BioAssay.
Calls of active or inactive are those of the source.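 Rule for the calls, unless noted: active = fluorescence slope higher than the sample average by over 3 SD (cut at about -0.22 in these data, passing the limit was not always enough); inactive = the rest.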

What was measured:
[1] = inhibitors of TNFa-induced NFkB p65 translocation, primary screen, imaging, HUVEC, MLSMR starter and 10KST1 sets (AID 438;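 active = inhibition above 20% together with a positive visual image hit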;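 note: compound added about 3h40 before a 20 min TNFalpha stimulation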;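 for inhibition: signal is the nuclear over cytoplasmic p65 intensity ratio per well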); conditions: HUVEC TNFa-induced p65 nuclear translocation; cell count: measured here: nuclei count (cytotoxicity indicator), at 2.08 µM; inhibition: at 2 µM, stronger effect = higher value, 0% TNFa-plus-vehicle, 100% no-TNFa wells
[2] = inhibitors of mutant huntingtin aggregation, primary screen, imaging, exon1htt(103Q)mCFP cells, high-content imaging (AID 483;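 active = visual image review flags a hit and inhibition of aggregation exceeds 20%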;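 note: compound exposure lasted 3 days before fixation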;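 for nuclei count: percent of the per-plate median nuclei count of sample wells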); conditions: exon1htt(103Q)mCFP cell line, aggregate imaging, at 2 µM; inhibition of aggregation: stronger effect = higher value; nuclei count: measured here: cell count, toxicity
[3] = inhibitors of E-selectin induction by TNFa, primary screen, imaging, HUVEC, immunofluorescence, MLSMR starter and 10KST1 sets (AID 487;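 active = visually confirmed hit in the image check and inhibition above 20%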;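 for inhibition: signal is fraction of cell area covered by stained E-selectin grains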;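 for nuclei count: 100% = median nuclei count of all wells on the same plate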); conditions: HUVEC TNFalpha-induced E-selectin immunofluorescence imaging, at 2 µM; inhibition: stronger effect = higher value; nuclei count: measured here: cell number, toxicity
[4] = biological target: Voltage-gated potassium channel subunit beta-2 (Rattus norvegicus) (UniProt P62483); assay: KvBeta enzyme negative modulators, primary screen, biochemical, NADPH fluorescence (AID 622); conditions: recombinant KvBeta, 4-cyanobenzaldehyde reduction, at 10 µM, stronger effect = higher value;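 note: slope of raw intensity against log time taken from 70 to 1610 s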
Chain of Voltage-gated potassium channel subunit beta-2 (Rattus norvegicus) (P62483 whole entry, looked up): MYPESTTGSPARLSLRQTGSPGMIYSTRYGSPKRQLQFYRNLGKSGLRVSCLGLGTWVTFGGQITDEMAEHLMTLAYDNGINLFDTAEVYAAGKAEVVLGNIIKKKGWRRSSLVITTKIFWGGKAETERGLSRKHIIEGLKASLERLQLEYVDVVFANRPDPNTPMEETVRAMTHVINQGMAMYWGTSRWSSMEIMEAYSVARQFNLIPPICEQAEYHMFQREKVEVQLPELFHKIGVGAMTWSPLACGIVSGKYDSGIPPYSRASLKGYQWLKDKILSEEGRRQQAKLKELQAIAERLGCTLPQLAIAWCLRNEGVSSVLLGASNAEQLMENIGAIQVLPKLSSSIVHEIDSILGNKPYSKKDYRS

[5] = biological target: Voltage-gated potassium channel subunit beta-2 (Rattus norvegicus) (UniProt P62483); assay: KvBeta positive modulators, primary screen, biochemical, NADPH fluorescence (AID 623;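 active = NADPH fluorescence slope more negative than the mean of all samples by about 3 SD, 99.7% confidence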;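 note: fluorescence intensity change per second fitted from 20 to 320 s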); conditions: Recombinant KvBeta, NADPH fluorescence decrease slope, 10 min; at 10 µM; stronger effect = lower value
[6] = biological target: Muscarinic acetylcholine receptor M4 (Homo sapiens) (UniProt P08173); assay: compounds altering M4/GIRK thallium flux, either direction, primary screen, M4 allosteric agonist project, cell-based, HEK293 M4/GIRK, BTC-AM (AID 625;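 active = fluorescence slope after compound addition differing from the mean of all tested samples at 99.7% confidence, mostly higher but some lower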;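 note: thallium influx through GIRK channels coupled to M4 in HEK293 cells with BTC-AM dye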); conditions: at 10 µM, actives lie on both sides
Chain of Muscarinic acetylcholine receptor M4 (Homo sapiens) (P08173 whole entry, looked up): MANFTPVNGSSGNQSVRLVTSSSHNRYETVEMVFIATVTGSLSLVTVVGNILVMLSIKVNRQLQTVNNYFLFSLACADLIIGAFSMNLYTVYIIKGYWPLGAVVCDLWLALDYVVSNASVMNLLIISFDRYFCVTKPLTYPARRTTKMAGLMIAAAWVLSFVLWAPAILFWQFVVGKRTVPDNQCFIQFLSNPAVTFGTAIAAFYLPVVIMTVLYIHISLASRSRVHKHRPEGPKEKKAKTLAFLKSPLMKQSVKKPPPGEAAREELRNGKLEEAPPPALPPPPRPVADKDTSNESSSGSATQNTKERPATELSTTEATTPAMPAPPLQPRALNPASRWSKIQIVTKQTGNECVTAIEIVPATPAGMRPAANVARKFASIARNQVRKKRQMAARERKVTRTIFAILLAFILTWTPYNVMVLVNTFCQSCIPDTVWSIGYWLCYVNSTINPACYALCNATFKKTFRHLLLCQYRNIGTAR
Summary of the method: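 Material – HEK293 cells with M4 receptor and GIRK channels · Buffer or medium – pH 7.3 thallium assay buffer · Doses – one dose, 10 µM final · Timing – cells overnight at 37 °C, BTC-AM loading 1 h, reads 2 min total · Measured by – kinetic fluorescence with BTC-AM dye · Controls – carbachol and DMSO controls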

[7] = inhibitors of Sendai virus-induced IRF3 signaling, primary screen, TLR/RLR signaling modifier project, cell-based, Sendai virus stimulus, luciferase, 10K MLSCN set (AID 602276;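 active = inhibition at or above 50% at 10 µM; inactive = inhibition below 50%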;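 note: firefly luciferase from ISG56 promoter only with Renilla not read in this screen; 0% = Sendai virus plus DMSO and 100% = medium plus DMSO without virus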); conditions: HEK293 RL24 IRF3 luciferase reporter, at 10 µM, stronger effect = higher value
[8] = inhibitors of poly I:C-induced TLR3 signaling, primary screen, cell-based, poly I:C stimulus, luciferase, 10K MLSCN set (AID 602277;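 active = inhibition of the reporter signal at or above 50%; inactive = inhibition below 50%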); conditions: HEK293-TLR3 RL24 IRF3 luciferase reporter, at 10 µM, stronger effect = higher value

| Structure (SMILES) | cell count [1] | inhibition [1] | inhibition of aggregation [2] | nuclei count [2] [%] | inhibition [3] | nuclei count [3] [%] | fluorescence slope [4] | NADPH fluorescence slope [5] | fluorescence slope [6] | inhibition [7] | inhibition [8] |
| --- | --- | --- | --- | --- | --- | --- | --- | --- | --- | --- | --- |
| O=C(Cn1ccc2ccccc2c1=O)NCCC(=O)N1CCN(C(=O)c2ccco2)CC1 | 397 | -14.1% (inactive) | 11.3% (inactive) | 98.1 | 9.4% (inactive) | 97.8 | -0.503 (inactive) | 0.000132 (inactive) | 0.00733 (inactive) | -0.7% (inactive) | 6.13% (inactive) |
| CC(=O)N1c2c(cc(Br)cc2S(=O)(=O)N2CCN(c3ccccn3)CC2)CC1C (stereo not drawn) | 365 | -15.4% (inactive) | 21.2% (inactive) | 93.1 | -49.9% (inactive) | 128 | -0.523 (inactive) | -0.000101 (inactive) | 0.00651 (inactive) | 15.6% (inactive) | 6.87% (inactive) |
| COc1cc(OC)cc(C(=O)NCCN2CCOCC2)c1 | 633 | -11.2% (inactive) | -0.4% (inactive) | 94.3 | -24.5% (inactive) | 108 | -0.573 (inactive) | 1.5e-05 (inactive) | 0.00526 (inactive) | 7.36% (inactive) | 9.91% (inactive) |
| CCOCCCNC(=O)C1CCC(=O)N1CCc1ccccc1 (stereo not drawn) | 237 | 2.7% (inactive) | 1.1% (inactive) | 92.5 | -20% (inactive) | 95.1 | -0.568 (inactive) | -6.9e-06 (inactive) | 0.00522 (inactive) | 5.67% (inactive) | 12.9% (inactive) |
| O=C(O)CCCCCNc1nc(=S)[nH]c2ccccc12 | 494 | -7.5% (inactive) | 20% (inactive) | 102 | 9.6% (inactive) | 105 | -0.384 (inactive) | 2.9e-05 (inactive) | 0.0068 (inactive) | 11.5% (inactive) | 19.2% (inactive) |
| CCOC(=O)c1[nH]c2ccc(C)cc2c1N=C(C)N(C)C | 579 | 5.2% (inactive) | -6.9% (inactive) | 100 | -27.2% (inactive) | 108 | -0.563 (inactive) | -6e-05 (inactive) | 0.00488 (inactive) | 20.7% (inactive) | 21.2% (inactive) |
| CCOC(=O)N1CCN(c2cc3nccnc3cc2F)CC1 | 412 | 3.1% (inactive) | -5.3% (inactive) | 113 | -54.5% (inactive) | 111 | -0.173 (inactive) | -4.3e-05 (inactive) | 0.00552 (inactive) | 10.4% (inactive) | -18.8% (inactive) |
| Cc1cccc(C)c1NC(=O)CC(NCc1ccco1)C(=O)O (stereo not drawn) | 623 | -8.3% (inactive) | -5.4% (inactive) | 71.3 | 26.5% (inactive) | 105 | -0.364 (inactive) | -6.5e-05 (inactive) | 0.00596 (inactive) | 10.4% (inactive) | 23.1% (inactive) |
| CCOCCCNS(=O)(=O)c1ccc2c(c1)oc(=O)n2CC(=O)OCC | 454 | -6.6% (inactive) | 24.3% (inactive) | 119 | -7.8% (inactive) | 82.5 | -0.444 (inactive) | 3.2e-05 (inactive) | 0.00606 (inactive) | 12.8% (inactive) | 23.6% (inactive) |
| COc1ccc(-c2cc(C(=O)Nc3ccc(C)cc3)no2)cc1 | 320 | -6.5% (inactive) | -11.2% (inactive) | 108 | -9.7% (inactive) | 103 | -0.323 (inactive) | -8.4e-07 (inactive) | 0.00844 (inactive) | -20.2% (inactive) | -32.3% (inactive) |
| CC(=O)Nc1ccc(S(=O)(=O)N2CCSC2c2ccccc2)cc1 (stereo not drawn) | 241 | -12.1% (inactive) | -8.7% (inactive) | 106 | -34.7% (inactive) | 76.2 | -0.552 (inactive) | -3.6e-05 (inactive) | 0.00574 (inactive) | 18.3% (inactive) | 22% (inactive) |
| COc1ccc(-c2noc(CCC(=O)Nc3nc4ccccc4s3)n2)cc1 | 540 | -8.6% (inactive) | 21.7% (inactive) | 50.7 | -35% (inactive) | 106 | -0.586 (inactive) | -3.6e-05 (inactive) | 0.0103 (inactive) | -7.62% (inactive) | -8.39% (inactive) |
| O=C(CCn1c(=O)c2sccc2n(CC(=O)NCc2ccco2)c1=O)NCc1ccccc1 | 331 | -2.4% (inactive) | 0% (inactive) | 100 | -60% (inactive) | 111 | -0.566 (inactive) | -8.5e-05 (inactive) | 0.00667 (inactive) | -3.97% (inactive) | -0.766% (inactive) |
| FC(F)(F)c1nnc2ccc(NCn3nnc4ccccc43)nn12 | 562 | -27.6% (inactive) | 18.9% (inactive) | 85.2 | 16.1% (inactive) | 94.1 | -0.434 (inactive) | 3.1e-05 (inactive) | 0.00533 (inactive) | 12.7% (inactive) | 3.14% (inactive) |
| O=C(NCCC1=CCCCC1)C1CCN(S(=O)(=O)c2cccc3nsnc23)CC1 | 609 | 7.7% (inactive) | 4.8% (inactive) | 94.6 | -41.8% (inactive) | 126 | -0.443 (inactive) | -6e-05 (inactive) | 0.0046 (inactive) | 13.1% (inactive) | 26.5% (inactive) |
| COCCCNC(=O)C(Cc1ccccc1)NS(=O)(=O)c1ccc2c(c1)c(=O)n(C)c(=O)n2C (stereo not drawn) | 561 | -2.5% (inactive) | 42.3% (active) | 94.5 | -10.2% (inactive) | 117 | -0.468 (inactive) | -8e-06 (inactive) | 0.00611 (inactive) | -1.6% (inactive) | 19.2% (inactive) |
| CCCCn1c(CN2CCN(c3cccc(Cl)c3)CC2)nc2c1c(=O)n(C)c(=O)n2C | 581 | 3.4% (inactive) | 10.6% (inactive) | 100 | -3.3% (inactive) | 103 | -0.597 (inactive) | -6.6e-05 (inactive) | 0.00321 (inactive) | 14.4% (inactive) | -1.69% (inactive) |
| Cc1ncc(CO)c2c1OC(C)(C)OC2 | 373 | 2.5% (inactive) | -26.3% (inactive) | 106 | -39.2% (inactive) | 97.7 | -0.515 (inactive) | -0.0002 (inactive) | 0.00488 (inactive) | 8.62% (inactive) | 15.1% (inactive) |
| Cc1cccc2cc(CN(Cc3nnnn3Cc3ccccc3)C3CCCC3)c(=O)[nH]c12 | 561 | -9% (inactive) | -39.5% (inactive) | 76.4 | -35.7% (inactive) | 111 | -0.483 (inactive) | -0.00011 (inactive) | 0.00509 (inactive) | 14.3% (inactive) | 15% (inactive) |
| O=C1CC(Cc2ccccc2)C(=O)N1CCc1ccc2c(c1)OCO2 (stereo not drawn) | 480 | 3.5% (inactive) | -0.2% (inactive) | 110 | -145% (inactive) | 127 | -0.579 (inactive) | -1.8e-05 (inactive) | 0.00603 (inactive) | -0.603% (inactive) | 9.62% (inactive) |
| COc1ccccc1C(=O)Nc1ccccc1C(=O)N1CCCC1 | 675 | -6.5% (inactive) | -2.4% (inactive) | 108 | -95.5% (inactive) | 115 | -0.583 (inactive) | -5.2e-05 (inactive) | 0.00691 (inactive) | 15.4% (inactive) | 17% (inactive) |
| O=C(O)CCNc1ccc2c(c1)OCCO2 | 510 | -26.5% (inactive) | 10% (inactive) | 118 | -25.3% (inactive) | 116 | -0.348 (inactive) | -3.8e-05 (inactive) | 0.00514 (inactive) | 4.8% (inactive) | 5.31% (inactive) |
| COc1ccc(Br)cc1S(=O)(=O)N1CCOCC1 | 336 | 5% (inactive) | -25.8% (inactive) | 119 | -6.1% (inactive) | 113 | -0.462 (inactive) | -3.5e-05 (inactive) | 0.00557 (inactive) | 17.4% (inactive) | 16.5% (inactive) |
| Cc1sc2c(c1C)CN(C1CC(C)(C)NC(C)(C)C1)CN2C(=O)c1ccco1 | 307 | 10.6% (inactive) | 2% (inactive) | 91.5 | -5% (inactive) | 105 | -0.377 (inactive) | -2.6e-05 (inactive) | 0.00444 (inactive) | -1.32% (inactive) | -7.67% (inactive) |
| COc1ccccc1OCc1ccc(C(=O)NC(C)(C)C)o1 | 735 | -5.5% (inactive) | 0.6% (inactive) | 62.4 | -20.5% (inactive) | 112 | -0.601 (inactive) | 5.2e-05 (inactive) | 0.00541 (inactive) | -16.1% (inactive) | -22.5% (inactive) |
| CC(=O)C1=C(O)C(=O)N(Cc2ccco2)C1c1ccc(F)cc1 (stereo not drawn) | 381 | 4.3% (inactive) | -7.7% (inactive) | 92.3 | 21.9% (inactive) | 98 | -0.576 (inactive) | 1e-05 (inactive) | 0.00555 (inactive) | 2% (inactive) | 0.393% (inactive) |
| Clc1ccc(Cn2ncc3c(NCc4cccnc4)ncnc32)cc1 | 321 | -13.5% (inactive) | -3.5% (inactive) | 113 | 41.6% (inactive) | 82 | -0.55 (inactive) | -0.000128 (inactive) | 0.00407 (inactive) | 13.3% (inactive) | -35.2% (inactive) |
| NCC(O)COc1ccc2c(c1)OCO2 (stereo not drawn) | 378 | -7% (inactive) | -7.4% (inactive) | 99.3 | -61.9% (inactive) | 103 | -0.551 (inactive) | -0.000108 (inactive) | 0.00335 (inactive) | -1.42% (inactive) | 3.66% (inactive) |
